Screening results deposited in PubChem by The Scripps Research Institute Molecular Screening Center.
STAT3 blocker – STAT3 signaling inhibition. U3A cells, IL-6 STAT3-luciferase reporter, luminescence; host cell line lacks STAT1. inhibition, % at 5.5 µM. 190,000 compounds, 0.89% hits. AID 862;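 active = inhibition above the mean inhibition across all screened compounds plus 3 SD, cut at about 44% in these data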;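 note: 0% = DMSO only wells and 100% = 100 µM nifuroxazide control wells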
HSP90 refold inh – inhibitors of HSP90 luciferase refolding in rabbit reticulocyte lysate. luciferase refolding luminescence, 3 h. inhibition, % at 5.6 µM. 290,000 compounds, 0.91% hits. AID 1789;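 active = inhibition above the screen-wide mean plus 3 SD, computed separately per campaign, cut at about 16% in these data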;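 note: 0% = DMSO wells and 100% = 60 µM geldanamycin wells; inhibitors lower the luminescence because luciferase stays unfolded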
STAT1 inh – STAT1 signaling inhibition; NIH 3T3 STAT1-luciferase reporter, IFN-gamma, luminescence; inhibition, % at 5.5 µM; 200,000 compounds, 0.35% hits; AID 920;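 active = inhibition above a set limit, the mean inhibition across all tested compounds plus 3 SD, cut at about 34% in these data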;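 note: 0% = IFN-gamma with DMSO and 100% = IFN-gamma with 300 µM nifuroxazide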
STAT3 act – activators of IL-6 induced STAT3 signaling | U3A cells, IL-6 STAT3-luciferase reporter, luminescence; 100% = signal with IL-6 EC80 alone | activation (% of control), % at 5.6 µM | 190,000 compounds, 0.91% hits;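 active = activation above the screen-wide mean of compound activation plus 3 SD, cut at about 130% in these data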;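 note: 0% = background luminescence of wells with medium and substrate only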
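Test system: Human STAT1-deficient U3A cells with stable STAT3-luciferase reporter | Also added: Interleukin-6, 33 ng/mL | Timing: Compound pre-incubation 1 h before IL-6, then 6 h stimulation at 37 °C | Technique: Luciferase reporter luminescence | Read-out: Percent of IL-6-only median luminescence | Benchmarks: IL-6-only wells as 100% reference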
HSP90 confirm – HSP90 inhibition, confirmation assay; shares compounds with HSP90 refold inh; AID 1846; rabbit reticulocyte lysate, luciferase refolding luminescence, 3 h; inhibition, % at 5.9 µM; 2,300 compounds, 64% hits; in the data active = inhibition above about 18%;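 note: 0% = vehicle wells and 100% = reference inhibitor wells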
luciferase ctr – counter-screen for HSP90 inhibitors: inhibitors of firefly luciferase; shares compounds with HSP90 refold inh; purified native firefly luciferase, luminescence; 2,300 compounds, 48% hits; inhibition, % at 5.9 µM; AID 1847;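 active = inhibition above the mean inhibition of all tested sample wells plus 3 SD, cut at about 10% in these data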;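 note: 0% = DMSO with luciferase and 100% = wells lacking luciferase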
* marks the source's active call; other numbers are inactive results; nt = no result shown. Compounds with a hit are over-represented: about 2% of the library has one in this group of screens.

SMILES | STAT3 blocker | HSP90 refold inh | STAT1 inh | STAT3 act | HSP90 confirm | luciferase ctr
COc1ccc(N2CCC(CNC(=O)Nc3cccc(OC)c3)C2)cc1 (configuration not stated) | 8 | 1 | 2 | 98 | nt | nt
CN(C)S(=O)(=O)Oc1ccsc1C(=O)Nc1ccc(Cl)c(Cl)c1 | 9 | 20* | 3 | 98 | 6 | -2
O=C(O)c1cc(-c2cccc(Cl)c2)nc2nc(N3CCCCC3)sc12 | -1 | 9 | 10 | 99 | nt | nt
S=C(NCc1ccco1)Nc1ccc(Oc2ccccc2)cc1 | -2 | 2 | -10 | 106 | nt | nt
CCOc1ccc(CN2CCN(Cc3cc4ccccc4o3)CC2CCO)cc1 (configuration not stated) | nt | 61* | nt | nt | 2 | -2
O=c1cc(-c2cccc([N+](=O)[O-])c2)[nH][nH]1 | -5 | 24* | -1 | 104 | 0 | -3
O=C(Nc1ccc(S(=O)(=O)N2CCCCC2)cc1)C1CC(=O)N(c2ccc(Cl)cc2)C1 (configuration not stated) | nt | 8 | nt | nt | nt | nt
Cc1cccc(NCc2cc(Cl)cc(Cl)c2O)n1 | -1 | 18* | -1 | 102 | -2 | -4
Cn1cccc1/C=N/N1CCN(Cc2ccccc2Cl)CC1 | nt | 2 | nt | nt | nt | nt
O=C(O)c1cccc(NS(=O)(=O)c2ccc3c(c2)C(=O)c2ccccc2C3=O)c1 | nt | 22* | nt | nt | 6 | -4
Cn1c2ccccc2c(=O)c2ccc(C#Cc3ccc(N)cc3)cc21 | nt | 24* | nt | nt | 31* | 0
Cc1ccc(N=Cc2c(O)n(-c3nccs3)c(=O)c3ccccc23)cc1 | 15 | -5 | -8 | 90 | nt | nt
CCOc1ccc(NC(=O)c2[nH]c(C)c(C(C)=O)c2C)cc1 | nt | 19* | nt | nt | 12 | -2
